# pEC50, pIC50: −log10 of the molar value.
# Assays:
# [1] = tested on: Liver microsome; test: Metabolic stability in human liver microsomes at 100 uM measured after 1 hr by LC/MS analysis in presence of 1 mM NADPH; type: ADME
# In short: (§1)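 Microsomes (final protein 5 mg/mL, mouse or human) in 0.1 M sodium phosphate pH 7.4 with compound at 100 μM final (DMSO <1%). Preincubated 5 min at 37 °C, started with NADPH (1 mM final), run 60 min at 37 °C with agitation. Stopped with MeOH and centrifuged; supernatant analysed by LCMS. Controls: zero time, no NADPH, heat-inactivated microsomes, and 7-ethoxycoumarin as CYP substrate.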
# [2] = Tmax in BALB/c mouse plasma at 2.5 mg/kg, iv administered as single dose by LC/MS analysis; type: ADME, organism-based; parameters: dose 2.5 mg/kg, route intravenous
# In short: (§2)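 Female BALB/c mice given a single 2.5 mg/kg dose intravenously (IP arm run in parallel). Plasma concentration–time course followed by LCMS. AUC, Cmax, Tmax and t1/2 calculated from the curves.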
# [3] = tested on: Liver; test: Metabolic stability in mouse liver microsomes at 100 uM measured after 1 hr by LC/MS analysis in presence of 1 mM NADPH; type: ADME; in short: as §1
# [4] = Antitumor activity against CLL5 cells isolated from CLL patient assessed as cell viability after 48 hrs by FACS analysis; type: functional, cell-based; conditions: Homo sapiens
# In short: (§3)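 Primary CLL patient cells or JVM-2 line cultured 48 h (37 °C, 5% CO2) in RPMI + 10% FBS with graded compound. Stained 30 min at 37 °C with 40 nM DiOC6 and 10 μg/mL PI, then flow cytometry (525 nm DiOC6, 600 nm PI). Viability = % DiOC6+/PI− relative to untreated or vehicle control. EC50 and SE fitted from dose–response curves.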
# [5] = tested on: KB; test: Cytotoxicity against human KB cells; type: functional, cell-based
# [6] = Half life in BALB/c mouse plasma at 5 mg/kg, ip administered as single dose by LC/MS analysis; type: ADME, organism-based; parameters: dose 5 mg/kg, route intraperitoneal
# In short: (§4)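 Female BALB/c mice dosed at 6 weeks of age with a single intraperitoneal dose of 2.5 or 5.0 mg/kg, n = 4. Tail-vein blood taken at set times and stored at -80 °C. Samples precipitated with CH3CN, spun at 3000g for 10 min, concentrated, reconstituted in 1:1 CH3CN/H2O and quantified by LCMS. PK parameters derived from the concentration–time curves.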
# [7] = Antitumor activity against CLL3 cells isolated from CLL patient assessed as cell viability after 48 hrs by FACS analysis; type: functional, cell-based; conditions: Homo sapiens; in short: as §3
# [8] = tested on: Plasma; test: Protein binding in BALB/c mouse plasma at 50 uM after 1 to 24 hrs by LC-MS method; type: ADME, cell-free
# In short: (§5)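 Compound added to pooled female BALB/c mouse plasma or serum, or to human AB serum, at 50 μM final (1% DMSO) and incubated at 37 °C with gentle agitation. Aliquots taken at 0, 0.5, 1, 2, 8, 18 and 24 h, proteins precipitated with CH3CN, spun at 3000g for 10 min, supernatant analysed by LCMS. Run in triplicate.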
# [9] = tested on: Liver; test: Metabolic stability in mouse liver microsomes containing glucuronidase; type: ADME
# [10] = Antitumor activity against CLL4 cells isolated from CLL patient assessed as cell viability after 48 hrs by FACS analysis; type: functional, cell-based; conditions: Homo sapiens; in short: as §3
# [11] = Tmax in BALB/c mouse plasma at 2.5 mg/kg, ip administered as single dose by LC/MS analysis; type: ADME, organism-based; parameters: dose 2.5 mg/kg, route intraperitoneal; in short: as §4
# [12] = AUC in BALB/c mouse plasma at 5 mg/kg, ip administered as single dose by LC/MS analysis; type: ADME, organism-based; parameters: dose 5 mg/kg, route intraperitoneal; in short: as §4
# [13] = AUC in BALB/c mouse plasma at 2.5 mg/kg, ip administered as single dose by LC/MS analysis; type: ADME, organism-based; parameters: dose 2.5 mg/kg, route intraperitoneal; in short: as §4
# [14] = tested on: Serum; test: Protein binding in human AB serum at 50 uM after 1 to 24 hrs by LC-MS method; type: ADME; in short: as §5
# [15] = Drug recovery in BALB/c mouse plasma at 50 uM after 24 hrs by LC-MS method; type: ADME, cell-free; conditions: read-out: Drug recovery; in short: as §5
# [16] = Antitumor activity against CLL2 cells isolated from CLL patient assessed as cell viability after 48 hrs by FACS analysis; type: functional, cell-based, Homo sapiens; conditions: cll2; in short: as §3
# [17] = Cmax in BALB/c mouse plasma at 2.5 mg/kg, ip administered as single dose by LC/MS analysis; type: ADME, organism-based; parameters: dose 2.5 mg/kg, route intraperitoneal; in short: as §4
# [18] = Drug recovery in BALB/c mouse serum at 50 uM after 24 hrs by LC-MS method; type: ADME, cell-free; conditions: read-out: Drug recovery; in short: as §5
# [19] = Antitumor activity against CLL6 cells isolated from CLL patient assessed as cell viability after 48 hrs by FACS analysis; type: functional, cell-based; conditions: Homo sapiens, CLL6, 48 h; in short: as §3
# [20] = Cmax in BALB/c mouse plasma at 5 mg/kg, ip administered as single dose by LC/MS analysis; type: ADME, organism-based; parameters: dose 5 mg/kg, route intraperitoneal; in short: as §4
# [21] = tested on: Liver; test: Metabolic stability in human liver S9 fraction containing glucuronidase; type: ADME, subcellular
# [22] = Half life in BALB/c mouse plasma at 2.5 mg/kg, iv administered as single dose by LC/MS analysis; type: ADME, organism-based; parameters: dose 2.5 mg/kg, route intravenous; in short: as §2
# [23] = Antitumor activity against CLL1 cells isolated from CLL patient assessed as cell viability after 48 hrs by FACS analysis; type: functional, cell-based; conditions: Homo sapiens; in short: as §3
# [24] = tested on: Serum; test: Protein binding in BALB/c mouse serum at 50 uM after 1 to 24 hrs by LC-MS method; type: ADME; in short: as §5
# [25] = Cytotoxicity against human CLL cells; type: functional, cell-based
# In short: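 Primary patient CLL cells cultured 48 h (37 °C, 5% CO2) in RPMI with 10% FBS and test compound. Viability taken as the DiOC6+/PI− fraction relative to untreated or vehicle control. EC50 with SE from dose–response curves.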
# [26] = Antitumor activity against human JVM2 cells assessed as cell viability after 48 hrs by FACS analysis; type: functional, cell-based; conditions: JVM-2, 48 h; in short: as §3
# [27] = AUC in BALB/c mouse plasma at 2.5 mg/kg, iv administered as single dose by LC/MS analysis; type: ADME, organism-based; parameters: dose 2.5 mg/kg, route intravenous; in short: as §2
# [28] = Tmax in BALB/c mouse plasma at 5 mg/kg, ip administered as single dose by LC/MS analysis; type: ADME, organism-based; parameters: dose 5 mg/kg, route intraperitoneal; in short: as §4
# [29] = tested on: Mus musculus; test: Half life in BALB/c mouse plasma at 2.5 mg/kg, ip administered as single dose by LC/MS analysis; type: ADME, organism-based; parameters: dose 2.5 mg/kg, route intraperitoneal; conditions: in vivo; in short: as §4
# [30] = Drug recovery in human AB serum at 50 uM after 24 hrs by LC-MS method; type: ADME, cell-free; conditions: read-out: Drug recovery; in short: as §5
# [31] = tested on: HeLa; test: Antitumor activity against human HeLa cells assessed as cell viability by MTT assay; type: functional, cell-based
# In short: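 Adherent HeLa cells exposed to compound, then medium replaced with 0.5 mg/mL MTT in phenol-red-free RPMI and incubated overnight at 37 °C. Lysed with 15% SDS/0.015 M HCl and OD read at 570 nm once formazan dissolved. EC50 and SE derived from dose–response curves.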
# [32] = Cmax in BALB/c mouse plasma at 2.5 mg/kg, iv administered as single dose by LC/MS analysis; type: ADME, organism-based; parameters: dose 2.5 mg/kg, route intravenous; in short: as §2
smiles,measurement,setting,value
CN1C(=O)N[C@H]2[C@@H]3NC(=O)c4ccc(Br)n4[C@@H]3C[C@]21O (stereo in doubt; 1a) [AGELASTATIN A],Stability,[1],Stable
same,Tmax,[2],2 min
same,Stability,[3],Stable
same,pEC50,[4],6.54
same,IC50,[5],0.5 µg/mL
same,half-life,[6],60 min
same,pEC50,[7],6.62
same,PPB,[8],Not Active
same,Stability,[9],Stable
same,pEC50,[10],6.43
same,Tmax,[11],30 min
same,AUC,[12],4.29 µM·h
same,AUC,[13],2.95 µM·h
same,PB,[14],Not Active
same,"remaining at 24 h, 50 µM",[15],65%
same,pEC50,[16],6.80
same,Cmax,[17],1280 nM
same,"remaining at 24 h, 50 µM",[18],65%
same,pEC50,[19],5.94
same,Cmax,[20],2300 nM
same,Stability,[21],Stable
same,half-life,[22],4 min
same,pEC50,[23],6.51
same,PB,[24],Not Active
same,pIC50,[25],7.22
same,pEC50,[26],6.55
same,AUC,[27],1.74 µM·h
same,Tmax,[28],30 min
same,t1/2,[29],60 min
same,"remaining at 24 h, 50 µM",[30],65%
same,pEC50,[31],6.96
same,Cmax,[32],4500 nM

# Source: ChEMBL document CHEMBL3297658, “Potent fluorinated agelastatin analogues for chronic lymphocytic leukemia: design, synthesis, and pharmacokinetic studies” (J Med Chem, 2014)
